# How the values were obtained:
# Histone deacetylase 11 = target: T1, Histone deacetylase 11 (Homo sapiens, UniProt Q96DB2); assay: Inhibition of recombinant human HDAC11 enzyme using Ac-LeuGlyLys(Ac)-AMC as substrate after 15 to 30 mins
# T1 sequence (Q96DB2 whole entry): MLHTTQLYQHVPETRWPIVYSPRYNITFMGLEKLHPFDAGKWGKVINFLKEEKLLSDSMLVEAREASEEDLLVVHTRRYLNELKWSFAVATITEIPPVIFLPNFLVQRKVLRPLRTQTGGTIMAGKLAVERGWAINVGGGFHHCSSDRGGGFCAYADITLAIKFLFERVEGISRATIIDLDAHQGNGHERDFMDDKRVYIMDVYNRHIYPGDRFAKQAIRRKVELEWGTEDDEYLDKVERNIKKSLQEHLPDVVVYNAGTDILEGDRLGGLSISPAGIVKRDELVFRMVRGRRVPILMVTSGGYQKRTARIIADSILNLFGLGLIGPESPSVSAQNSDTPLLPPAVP
# [1] = target: T2, Polyamine deacetylase HDAC10 (Homo sapiens, UniProt Q969S8); assay: Inhibition of recombinant human HDAC10 enzyme using tetrapeptide Ac-ArgThr-Lys(Ac)Lys(Ac)-AMC as substrate after 15 to 30 mins
# T2 sequence (Q969S8 whole entry): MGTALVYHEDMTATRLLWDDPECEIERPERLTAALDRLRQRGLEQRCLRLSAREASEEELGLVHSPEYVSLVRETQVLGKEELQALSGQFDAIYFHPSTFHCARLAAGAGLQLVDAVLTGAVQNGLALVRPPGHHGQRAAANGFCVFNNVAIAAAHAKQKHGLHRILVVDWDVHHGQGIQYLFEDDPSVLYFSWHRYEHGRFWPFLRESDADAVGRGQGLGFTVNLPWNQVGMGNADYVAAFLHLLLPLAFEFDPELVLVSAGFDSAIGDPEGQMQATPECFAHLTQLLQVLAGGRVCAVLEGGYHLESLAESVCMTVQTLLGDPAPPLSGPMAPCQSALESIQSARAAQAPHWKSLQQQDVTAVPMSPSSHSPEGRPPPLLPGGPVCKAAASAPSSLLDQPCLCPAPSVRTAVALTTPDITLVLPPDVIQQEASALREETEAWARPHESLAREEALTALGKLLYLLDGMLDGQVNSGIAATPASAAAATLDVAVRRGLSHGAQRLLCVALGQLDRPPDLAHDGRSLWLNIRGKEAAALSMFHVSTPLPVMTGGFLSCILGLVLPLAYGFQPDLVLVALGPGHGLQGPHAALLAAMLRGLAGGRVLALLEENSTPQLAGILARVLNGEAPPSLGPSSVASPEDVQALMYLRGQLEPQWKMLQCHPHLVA
# [2] = target: T3, Protein deacetylase HDAC6 (Homo sapiens, UniProt Q9UBN7); assay: Inhibition of recombinant human HDAC6 enzyme using flurogenic Ac-LeuGlyLys (Ac)-AMC as substrate after 15 to 30 mins
# T3 sequence (Q9UBN7 whole entry): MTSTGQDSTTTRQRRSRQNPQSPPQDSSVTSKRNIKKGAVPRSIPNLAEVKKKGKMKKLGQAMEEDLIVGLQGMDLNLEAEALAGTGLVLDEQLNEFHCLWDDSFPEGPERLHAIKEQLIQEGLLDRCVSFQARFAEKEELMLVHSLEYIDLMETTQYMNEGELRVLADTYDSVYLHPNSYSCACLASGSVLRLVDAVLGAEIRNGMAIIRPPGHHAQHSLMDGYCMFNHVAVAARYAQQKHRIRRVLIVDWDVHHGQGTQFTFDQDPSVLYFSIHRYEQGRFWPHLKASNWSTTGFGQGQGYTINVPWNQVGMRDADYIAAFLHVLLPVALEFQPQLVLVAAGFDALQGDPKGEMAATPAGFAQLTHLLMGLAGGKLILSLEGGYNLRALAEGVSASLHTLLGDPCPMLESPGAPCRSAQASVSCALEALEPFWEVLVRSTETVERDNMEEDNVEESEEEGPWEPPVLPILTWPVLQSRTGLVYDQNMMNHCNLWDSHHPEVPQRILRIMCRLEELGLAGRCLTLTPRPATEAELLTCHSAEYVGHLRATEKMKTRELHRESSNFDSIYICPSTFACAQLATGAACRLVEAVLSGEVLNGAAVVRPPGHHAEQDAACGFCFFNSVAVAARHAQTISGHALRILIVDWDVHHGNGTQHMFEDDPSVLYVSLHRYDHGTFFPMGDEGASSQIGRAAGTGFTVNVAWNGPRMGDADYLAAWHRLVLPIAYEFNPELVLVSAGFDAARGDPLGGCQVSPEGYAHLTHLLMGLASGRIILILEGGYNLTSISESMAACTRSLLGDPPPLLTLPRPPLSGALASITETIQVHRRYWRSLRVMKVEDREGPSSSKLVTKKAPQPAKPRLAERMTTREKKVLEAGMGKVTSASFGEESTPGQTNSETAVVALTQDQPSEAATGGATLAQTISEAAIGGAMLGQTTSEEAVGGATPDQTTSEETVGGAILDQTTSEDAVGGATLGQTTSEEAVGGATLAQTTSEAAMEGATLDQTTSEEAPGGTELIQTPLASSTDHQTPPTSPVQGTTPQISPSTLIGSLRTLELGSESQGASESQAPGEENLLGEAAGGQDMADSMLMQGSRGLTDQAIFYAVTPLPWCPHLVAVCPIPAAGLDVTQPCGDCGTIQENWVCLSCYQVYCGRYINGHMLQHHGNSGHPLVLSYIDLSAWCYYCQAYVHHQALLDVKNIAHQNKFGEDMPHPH
# Histone deacetylase 8 = target: T4, Histone deacetylase 8 (Homo sapiens, UniProt Q9BY41); assay: Inhibition of recombinant human HDAC8 enzyme using Ac-LeuGlyLys (tfa)-AMC as substrate after 15 to 30 mins
# T4 sequence (Q9BY41 whole entry): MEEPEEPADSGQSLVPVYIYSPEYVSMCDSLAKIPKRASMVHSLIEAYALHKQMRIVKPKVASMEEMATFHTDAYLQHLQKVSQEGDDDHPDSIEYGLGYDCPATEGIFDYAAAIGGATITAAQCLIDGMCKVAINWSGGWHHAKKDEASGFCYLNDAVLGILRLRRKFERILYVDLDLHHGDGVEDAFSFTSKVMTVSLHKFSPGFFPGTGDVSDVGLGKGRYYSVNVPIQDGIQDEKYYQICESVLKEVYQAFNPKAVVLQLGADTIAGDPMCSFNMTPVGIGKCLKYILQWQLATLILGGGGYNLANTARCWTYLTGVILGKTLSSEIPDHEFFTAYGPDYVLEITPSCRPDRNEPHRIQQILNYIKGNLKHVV
# [3] = target: Histone deacetylase 3/NCoR1 (Homo sapiens, UniProt O15379); assay: Inhibition of GST-tagged recombinant human HDAC3/NcoR1 enzyme using flurogenic Ac-LeuGlyLys (Ac)-AMC as substrate after 15 to 30 mins; format: protein-complex assay
# Histone deacetylase 2 = Histone deacetylase 2 (Homo sapiens, UniProt Q92769); assay: Inhibition of recombinant human HDAC2 enzyme using flurogenic Ac-LeuGlyLys (Ac)-AMC as substrate after 15 to 30 mins
# Histone deacetylase 1 = Histone deacetylase 1 (Homo sapiens, UniProt Q13547); assay: Inhibition of recombinant human HDAC1 enzyme using flurogenic Ac-LeuGlyLys (Ac)-AMC as substrate after 15 to 30 mins
# [4] = target: T5, Polyamine deacetylase HDAC10 (Homo sapiens) (UniProt Q969S8); assay: Inhibition of recombinant human HDAC10 enzyme using tetrapeptide Ac-ArgThr-Lys(Ac)Lys(Ac)-AMC as substrate at 50 uM after 15 to 30 mins
# T5 sequence (whole entry): T2 sequence (Q969S8 whole entry)
# Summary of the method: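 Recombinant human HDAC10 (500 ng/well) was screened at 50 μM compound, with 100 μM of the Lys(Ac)-Lys(Ac)-AMC tetrapeptide substrate, in Tris-HCl pH 8.0 buffer with NaCl, KCl, MgCl2 and 0.5 mg/mL BSA. Plates were incubated 30 min at 37 °C, then developed with trypsin (0.4 mg/mL) for 15–30 min at room temperature and read at ex 360/em 460 nm. There were at least two assays in duplicate.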
# [5] = target: T6, Histone deacetylase 11 (Homo sapiens) (UniProt Q96DB2); assay: Inhibition of recombinant human HDAC11 enzyme using Ac-LeuGlyLys(Ac)-AMC as substrate at 50 uM after 15 to 30 mins
# T6 sequence (whole entry): T1 sequence (Q96DB2 whole entry)
# Summary of the method: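 HDAC11 (500 ng/well) was tested at a single 50 μM peptide concentration with 80 μM Ac-Leu-Gly-Lys(Ac)-AMC in Tris-HCl pH 8.0 buffer containing BSA, for 30 min at 37 °C. Trypsin development (0.4 mg/mL, 15–30 min, room temperature) released AMC, read at ex 360/em 460 nm. […] There were at least two assays in duplicate.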
# [6] = target: T7, Protein deacetylase HDAC6 (Homo sapiens) (UniProt Q9UBN7); assay: Inhibition of recombinant human HDAC6 enzyme using flurogenic Ac-LeuGlyLys (Ac)-AMC as substrate at 50 uM after 15 to 30 mins
# T7 sequence (whole entry): T3 sequence (Q9UBN7 whole entry)
# Summary of the method: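 The single-point screen used HDAC6 at 60 ng/well, 50 μM compound and 80 μM Ac-Leu-Gly-Lys(Ac)-AMC in pH 8.0 Tris buffer with 0.5 mg/mL BSA, incubated 30 min at 37 °C. Trypsin (0.4 mg/mL) was added for 15–30 min at room temperature, and fluorescence was read at 360/460 nm. Each result came from two or more assays run in duplicate.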
# [7] = target: T8, Histone deacetylase 8 (Homo sapiens) (UniProt Q9BY41); assay: Inhibition of recombinant human HDAC8 enzyme using Ac-LeuGlyLys (tfa)-AMC as substrate at 50 uM after 15 to 30 mins
# T8 sequence (whole entry): T4 sequence (Q9BY41 whole entry)
# Summary of the method: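 HDAC8 (5 ng/well) was incubated 30 min at 37 °C with 50 μM compound and 400 μM trifluoroacetylated substrate Ac-Leu-Gly-Lys(Tfa)-AMC in Tris-HCl pH 8.0 buffer with NaCl, KCl, MgCl2 and BSA. Trypsin (0.4 mg/mL) development ran 15–30 min at room temperature, with a 360/460 nm read-out. There were at least two separate duplicate assays.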
# [8] = target: Histone deacetylase 3/NCoR1 (Homo sapiens) (UniProt O15379+O75376); details: 50 uM
# Histone deacetylase 1, sequence (Q13547 whole entry): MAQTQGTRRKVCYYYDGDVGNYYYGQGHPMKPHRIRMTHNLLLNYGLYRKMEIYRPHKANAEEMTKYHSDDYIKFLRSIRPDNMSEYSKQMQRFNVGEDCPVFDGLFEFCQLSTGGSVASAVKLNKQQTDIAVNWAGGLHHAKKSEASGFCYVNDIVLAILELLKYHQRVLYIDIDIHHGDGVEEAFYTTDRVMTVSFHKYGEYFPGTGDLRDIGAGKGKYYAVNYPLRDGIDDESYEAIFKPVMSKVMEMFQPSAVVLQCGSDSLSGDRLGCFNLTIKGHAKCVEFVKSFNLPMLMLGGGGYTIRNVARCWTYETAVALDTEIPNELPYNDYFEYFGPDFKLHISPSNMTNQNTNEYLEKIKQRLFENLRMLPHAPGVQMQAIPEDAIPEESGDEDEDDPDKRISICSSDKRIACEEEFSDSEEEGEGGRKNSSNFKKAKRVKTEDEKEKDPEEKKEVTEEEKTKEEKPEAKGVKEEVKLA
# Histone deacetylase 2, sequence (Q92769 whole entry): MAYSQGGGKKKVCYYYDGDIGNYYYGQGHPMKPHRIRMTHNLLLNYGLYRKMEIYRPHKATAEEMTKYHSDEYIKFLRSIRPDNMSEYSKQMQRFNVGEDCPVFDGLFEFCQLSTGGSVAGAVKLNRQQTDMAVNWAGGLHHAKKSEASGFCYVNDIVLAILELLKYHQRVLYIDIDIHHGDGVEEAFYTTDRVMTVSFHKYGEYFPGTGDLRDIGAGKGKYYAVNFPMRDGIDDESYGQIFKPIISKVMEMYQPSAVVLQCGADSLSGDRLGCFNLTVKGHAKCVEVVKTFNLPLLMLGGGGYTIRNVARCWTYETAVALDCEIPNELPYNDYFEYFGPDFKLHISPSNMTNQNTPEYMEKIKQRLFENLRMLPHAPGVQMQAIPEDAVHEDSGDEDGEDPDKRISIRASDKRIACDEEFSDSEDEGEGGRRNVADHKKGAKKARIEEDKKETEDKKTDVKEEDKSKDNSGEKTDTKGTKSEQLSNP
# Histone deacetylase 3/NCoR1, sequence (O15379 whole entry): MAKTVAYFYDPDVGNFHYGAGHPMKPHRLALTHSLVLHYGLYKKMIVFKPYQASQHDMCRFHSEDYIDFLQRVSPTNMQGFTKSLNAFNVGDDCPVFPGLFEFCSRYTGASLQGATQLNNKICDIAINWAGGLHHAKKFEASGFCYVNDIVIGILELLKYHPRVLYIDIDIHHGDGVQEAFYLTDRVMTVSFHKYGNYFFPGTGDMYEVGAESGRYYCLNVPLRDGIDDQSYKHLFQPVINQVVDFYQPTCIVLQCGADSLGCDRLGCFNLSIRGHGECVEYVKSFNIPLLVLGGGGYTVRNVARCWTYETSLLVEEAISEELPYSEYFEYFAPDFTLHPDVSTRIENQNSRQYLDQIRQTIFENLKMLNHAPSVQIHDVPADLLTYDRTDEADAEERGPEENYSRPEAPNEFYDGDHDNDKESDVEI
# Histone deacetylase 3/NCoR1, sequence (O75376 whole entry, further chain): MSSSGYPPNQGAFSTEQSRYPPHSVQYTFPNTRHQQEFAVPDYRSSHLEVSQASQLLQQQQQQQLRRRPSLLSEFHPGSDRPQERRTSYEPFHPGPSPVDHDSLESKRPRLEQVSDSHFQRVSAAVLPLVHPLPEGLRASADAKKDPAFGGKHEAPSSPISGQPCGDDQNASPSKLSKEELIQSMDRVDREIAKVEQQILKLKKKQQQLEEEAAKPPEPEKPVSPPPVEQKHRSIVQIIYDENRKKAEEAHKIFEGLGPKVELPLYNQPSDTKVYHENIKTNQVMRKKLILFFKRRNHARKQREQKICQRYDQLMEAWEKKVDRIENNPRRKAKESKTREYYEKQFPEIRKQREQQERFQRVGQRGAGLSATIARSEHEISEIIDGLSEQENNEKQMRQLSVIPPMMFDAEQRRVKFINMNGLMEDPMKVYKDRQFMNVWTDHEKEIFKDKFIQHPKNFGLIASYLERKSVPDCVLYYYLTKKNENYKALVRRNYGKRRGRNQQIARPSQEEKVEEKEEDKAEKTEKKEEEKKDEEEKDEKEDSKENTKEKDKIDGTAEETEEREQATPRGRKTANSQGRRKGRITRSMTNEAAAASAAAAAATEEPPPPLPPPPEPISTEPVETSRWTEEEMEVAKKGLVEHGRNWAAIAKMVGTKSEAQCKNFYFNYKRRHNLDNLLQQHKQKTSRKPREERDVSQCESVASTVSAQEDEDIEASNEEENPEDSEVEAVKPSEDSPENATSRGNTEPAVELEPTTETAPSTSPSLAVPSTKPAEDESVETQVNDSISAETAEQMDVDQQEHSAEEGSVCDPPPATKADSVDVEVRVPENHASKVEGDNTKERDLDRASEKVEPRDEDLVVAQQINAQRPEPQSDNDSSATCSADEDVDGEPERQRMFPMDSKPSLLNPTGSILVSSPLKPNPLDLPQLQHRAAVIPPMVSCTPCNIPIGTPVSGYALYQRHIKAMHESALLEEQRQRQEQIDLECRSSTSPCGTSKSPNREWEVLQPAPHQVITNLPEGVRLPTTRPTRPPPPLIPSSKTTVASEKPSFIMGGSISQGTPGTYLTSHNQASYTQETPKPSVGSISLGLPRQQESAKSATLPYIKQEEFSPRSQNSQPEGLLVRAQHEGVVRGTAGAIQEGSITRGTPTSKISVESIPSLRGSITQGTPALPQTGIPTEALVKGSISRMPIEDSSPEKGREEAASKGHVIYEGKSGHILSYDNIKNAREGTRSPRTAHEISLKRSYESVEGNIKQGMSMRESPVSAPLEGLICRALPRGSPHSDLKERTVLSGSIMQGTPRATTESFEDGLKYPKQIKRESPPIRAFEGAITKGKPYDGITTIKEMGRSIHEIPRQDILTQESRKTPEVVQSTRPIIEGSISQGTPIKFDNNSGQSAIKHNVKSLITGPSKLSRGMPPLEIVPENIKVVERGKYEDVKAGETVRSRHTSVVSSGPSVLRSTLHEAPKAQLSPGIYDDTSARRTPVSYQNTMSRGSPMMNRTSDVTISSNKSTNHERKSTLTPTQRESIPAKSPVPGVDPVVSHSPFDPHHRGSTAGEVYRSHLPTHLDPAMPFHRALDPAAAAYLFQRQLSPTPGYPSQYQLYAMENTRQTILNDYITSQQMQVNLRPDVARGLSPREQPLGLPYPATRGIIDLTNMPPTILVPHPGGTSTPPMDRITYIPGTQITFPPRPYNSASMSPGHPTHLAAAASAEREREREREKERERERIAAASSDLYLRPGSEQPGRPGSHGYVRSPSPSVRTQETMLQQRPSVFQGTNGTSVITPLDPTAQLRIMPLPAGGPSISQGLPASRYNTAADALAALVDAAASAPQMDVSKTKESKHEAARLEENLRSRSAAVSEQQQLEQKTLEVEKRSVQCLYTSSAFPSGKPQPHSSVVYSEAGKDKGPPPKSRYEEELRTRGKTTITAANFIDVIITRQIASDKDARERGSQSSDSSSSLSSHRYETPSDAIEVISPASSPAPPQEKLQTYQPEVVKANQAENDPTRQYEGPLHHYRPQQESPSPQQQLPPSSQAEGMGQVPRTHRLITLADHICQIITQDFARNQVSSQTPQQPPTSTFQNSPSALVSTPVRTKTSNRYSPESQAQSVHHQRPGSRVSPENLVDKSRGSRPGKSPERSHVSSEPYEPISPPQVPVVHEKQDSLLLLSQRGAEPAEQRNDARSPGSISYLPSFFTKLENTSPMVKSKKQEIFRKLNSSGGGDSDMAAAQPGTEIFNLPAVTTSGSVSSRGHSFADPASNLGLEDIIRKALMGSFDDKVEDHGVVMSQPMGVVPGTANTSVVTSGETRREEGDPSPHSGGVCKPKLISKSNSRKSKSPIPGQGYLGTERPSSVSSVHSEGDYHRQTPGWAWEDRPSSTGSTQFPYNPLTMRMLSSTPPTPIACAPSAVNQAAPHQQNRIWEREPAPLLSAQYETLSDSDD
Compound,Ki (Histone deacetylase 11),Ki [1],Ki [2],Ki (Histone deacetylase 8),Ki [3],Ki (Histone deacetylase 2),Ki (Histone deacetylase 1),inhibition [4],inhibition [5],inhibition [6],inhibition [7],inhibition [8]
CC(C)[C@H]1NC(=O)[C@@H](C)[C@@H](C/C=C\CCC(=O)O)NC(=O)[C@@H](Cc2ccccc2)NC(=O)[C@@H](C)NC1=O [AZUMAMIDE E],0.06 µM,0.02 µM,> 5 µM,4.4 µM,0.025 µM,–,–,–,–,–,–,–
CC(C)[C@H]1NC(=O)[C@@H](C)[C@@H](C/C=C\CCC(=O)O)NC(=O)[C@@H](Cc2ccc(O)cc2)NC(=O)[C@@H](C)NC1=O [AZUMAMIDE C],0.035 µM,0.01 µM,2 µM,> 5 µM,0.014 µM,0.04 µM,32 nM,–,–,–,–,–
CC(C)[C@H]1NC(=O)[C@@H](C)[C@H](C/C=C\CCC(=O)O)NC(=O)[C@@H](Cc2ccccc2)NC(=O)[C@@H](C)NC1=O,–,–,–,–,–,–,–,< 50%,< 50%,< 50%,< 50%,< 50%
CC(C)[C@H]1NC(=O)[C@H](C)[C@@H](C/C=C\CCC(=O)O)NC(=O)[C@@H](Cc2ccccc2)NC(=O)[C@@H](C)NC1=O,–,–,–,–,–,–,–,< 50%,< 50%,< 50%,< 50%,< 50%
C/C=C1\NC(=O)[C@H]2CSSCC/C=C/[C@H](CC(=O)N[C@H](C(C)C)C(=O)N2)OC(=O)[C@H](C(C)C)NC1=O [ROMIDEPSIN],–,–,–,–,–,–,0.002 nM,–,–,–,–,–
CC(C)[C@H]1NC(=O)[C@@H](C)[C@@H](C/C=C\CCC(N)=O)NC(=O)[C@@H](Cc2ccccc2)NC(=O)[C@@H](C)NC1=O [AZUMAMIDE A],> 5 µM,–,–,> 5 µM,3.2 µM,> 5 µM,> 5000 nM,< 50%,–,< 50%,–,–
C[C@@H]1C(=O)N[C@H](C)C(=O)N[C@H](C)C(=O)N[C@H](Cc2ccccc2)C(=O)N[C@@H]1C/C=C\CCC(N)=O [AZUMAMIDE D],> 5 µM,–,–,–,3.7 µM,> 5 µM,> 5000 nM,< 50%,–,< 50%,< 50%,–
CC(C)[C@H]1NC(=O)[C@@H](C)[C@@H](C/C=C\CCC(N)=O)NC(=O)[C@@H](Cc2ccc(O)cc2)NC(=O)[C@@H](C)NC1=O [AZUMAMIDE B],> 5 µM,–,–,–,3 µM,3 µM,5000 nM,< 50%,–,< 50%,< 50%,–

# Reference: ChEMBL document CHEMBL2417416, “Total synthesis and full histone deacetylase inhibitory profiling of Azumamides A-E as well as β²- epi-Azumamide E and β³-epi-Azumamide E” (J Med Chem, 2013)
